Data as given in ChEMBL document CHEMBL1275343, “A diverse series of substituted benzenesulfonamides as aldose reductase inhibitors with antioxidant activity: design, synthesis, and in vitro activity” (J Med Chem, 2010).

Experiments:
Rattus norvegicus [1] = species: Rattus norvegicus; experiment: Selectivity ratio of IC50 for Fischer-344 rat kidney AK1A1 to IC50 for Fischer-344 rat lens ALR2; assay type: tissue-based; conditions: Lens of camera-type eye
[2] = Antioxidant activity in L-alpha-phosphatidylcholine dioleoyl liposome assessed as inhibition of AAPH-induced lipid peroxidation by LOOH assay; assay type: functional
Method in brief: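 Unilamellar DOPC liposomes (0.8 mM) peroxidized by aqueous-phase peroxyl radicals from thermal decomposition of AAPH; Trolox standard; lipid hydroperoxide (LOOH) quantified against a calibration curve.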

[3] = DPPH radical scavenging activity assessed as initial rate of interaction at 0.2 mM; assay type: functional
Method in brief: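 Equimolar compound and DPPH (0.2 mM each) in ethanol; initial rate estimated from the roughly linear absorbance decrease over the first 30 s. Triplicate.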

[4] = system: Radical scavenging activity; experiment: Antioxidant activity assessed as ratio of IC50 for DPPH radical scavenging activity to concentration of DPPH; assay type: functional
[5] = molecular target: Aldo-keto reductase family 1 member B1 (Rattus norvegicus) (UniProt P07943); experiment: Inhibition of Fischer-344 rat lens ALR2 at 100 uM; assay type: tissue-based; conditions: Lens of camera-type eye
[6] = system: Radical scavenging activity; experiment: Antioxidant activity assessed as DPPH radical scavenging activity after 270 mins by least-square analysis; assay type: functional
[7] = molecular target: T1, Aldo-keto reductase family 1 member A1 (Rattus norvegicus, UniProt P51635); experiment: Inhibition of Fischer-344 rat kidney AK1A1
T1 sequence (P51635 whole entry): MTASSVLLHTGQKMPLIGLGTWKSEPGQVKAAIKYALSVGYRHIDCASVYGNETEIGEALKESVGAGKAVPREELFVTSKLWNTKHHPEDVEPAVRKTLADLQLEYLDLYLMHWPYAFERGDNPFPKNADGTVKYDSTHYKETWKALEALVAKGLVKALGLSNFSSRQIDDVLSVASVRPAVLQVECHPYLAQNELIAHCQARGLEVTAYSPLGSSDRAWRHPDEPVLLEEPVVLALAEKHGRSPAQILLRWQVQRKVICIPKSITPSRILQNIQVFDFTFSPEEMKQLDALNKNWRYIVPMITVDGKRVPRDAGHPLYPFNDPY

[8] = molecular target: T2, Aldo-keto reductase family 1 member A1 (Rattus norvegicus) (UniProt P51635); experiment: Inhibition of Fischer-344 rat kidney AK1A1 at 100 uM
T2 sequence (whole entry): T1 sequence (P51635 whole entry)

Rattus norvegicus [9] = species: Rattus norvegicus; experiment: Selectivity ratio of inhibition of Fischer-344 rat lens ALR2sto inhibition of Fischer-344 rat kidney AK1A1 at 100 uM; assay type: tissue-based; conditions: Lens of camera-type eye
Method in brief: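 Ratio of % inhibition of rat lens ALR2 to % inhibition of rat kidney ALR1, each measured at 100 μM compound.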

[10] = molecular target: Aldo-keto reductase family 1 member B1 (Rattus norvegicus, UniProt P07943); experiment: Inhibition of Fischer-344 rat lens ALR2 by least-square analysis; assay type: tissue-based, Lens of camera-type eye
Method in brief: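 Lenses from Fischer-344 rats of both sexes as ALR2 source; NADPH oxidation followed spectrophotometrically. Five concentrations, IC50 by least-squares of linear portion of log(dose)-response curves (0.889<r²<0.994); triplicate.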

[11] = molecular target: T3, Aldo-keto reductase family 1 member A1 (Homo sapiens, UniProt P14550); experiment: Inhibition of AK1A1
T3 sequence (P14550 whole entry): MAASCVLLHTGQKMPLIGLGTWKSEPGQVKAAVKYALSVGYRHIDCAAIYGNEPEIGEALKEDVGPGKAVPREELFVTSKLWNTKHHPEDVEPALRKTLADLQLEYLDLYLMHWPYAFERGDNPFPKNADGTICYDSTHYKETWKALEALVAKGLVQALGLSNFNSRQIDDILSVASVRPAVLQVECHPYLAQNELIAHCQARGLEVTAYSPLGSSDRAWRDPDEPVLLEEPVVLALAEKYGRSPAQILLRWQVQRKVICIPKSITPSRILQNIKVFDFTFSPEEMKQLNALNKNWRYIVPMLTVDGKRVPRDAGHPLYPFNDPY

| Structure (SMILES) | IC50 [2] | inhibition [5] | IC50 [6] | IC50 [7] | inhibition [8] | IC50 [10] | IC50 [11] | Ratio IC50 (Rattus norvegicus [1]) | Activity [3] | Ratio [4] | Selectivity ratio (Rattus norvegicus [9]) |
| --- | --- | --- | --- | --- | --- | --- | --- | --- | --- | --- | --- |
| O=[N+]([O-])c1ccc(S(=O)(=O)Nc2cc(F)c(O)c(F)c2)cc1 | 45.7 µM | 63.9% | 54.8 µM | 133 µM | 55.7% |  |  | 2.99 | 0.465 s⁻¹ | 0.27 |  |
| Nc1ccc(S(=O)(=O)Nc2cc(F)c(O)c(F)c2)cc1 | 48.1 µM | 84.1% | 44.7 µM | 10.3 µM | 85.4% |  |  | 0.73 | 0.777 s⁻¹ | 0.22 |  |
| O=[N+]([O-])c1ccc(S(=O)(=O)N(Cc2ccc(Br)cc2F)c2cc(F)c(O)c(F)c2)cc1 | 61.8 µM | 75.1% | 61.5 µM | 15.4 µM | 69.8% | 9 µM |  | 1.71 | 0.974 s⁻¹ | 0.31 |  |
| O=S(=O)(Nc1cc(F)c(O)c(F)c1)c1ccc(C(F)(F)F)cc1 | 66 µM | 55.8% | 45.1 µM | 105 µM | 50.6% | 91.5 µM |  | 1.15 | 0.49 s⁻¹ | 0.23 |  |
| Nc1ccc(S(=O)(=O)N(Cc2ccc(Br)cc2F)c2cc(F)c(O)c(F)c2)cc1 | 73.1 µM | 87.4% | 61.9 µM | 0.323 µM | 95.3% | 0.397 µM |  | 0.81 | 0.977 s⁻¹ | 0.31 |  |
| CCNC(=O)Nc1ccc(S(=O)(=O)Nc2cc(F)c(O)c(F)c2)cc1 | 81.7 µM | 63.6% | 51.6 µM | 25.5 µM | 68.5% | 37.8 µM |  | 0.67 | 0.859 s⁻¹ | 0.28 |  |
| Cc1c(C)c2c(c(C)c1O)CCC(C)(C(=O)O)O2 (centres undefined) [TROLOX] | 93.5 µM |  | 37 µM |  |  |  |  |  | 1.81 s⁻¹ | 0.19 |  |
| COc1ccc(S(=O)(=O)Nc2cc(F)c(O)c(F)c2)cc1 | 55.1 µM | 79.5% | 45.2 µM | 23.8 µM | 83% |  |  | 1.54 | 0.661 s⁻¹ | 0.23 |  |
| O=S(=O)(Nc1cc(F)c(O)c(F)c1)c1ccc(-n2cccc2)cc1 | 97.1 µM | 61.1% | 48.6 µM | 281 µM | 41.7% | 57.1 µM |  | 4.92 | 0.489 s⁻¹ | 0.24 |  |
| COc1ccc(C(=O)Nc2ccc(S(=O)(=O)Nc3cc(F)c(O)c(F)c3)cc2)cc1 | 70.7 µM | 77.9% | 56.9 µM | 12.4 µM | 71.7% | 12 µM |  | 1.03 | 0.995 s⁻¹ | 0.26 |  |
| O=S(=O)(c1ccccc1)N(c1cc(F)c(O)c(F)c1)S(=O)(=O)c1ccccc1 | 139 µM | 65.1% | 63.2 µM | 9.7 µM | 93.8% | 28.1 µM |  | 0.35 | 0.967 s⁻¹ | 0.32 |  |
| O=S(=O)(c1ccccc1)N(Cc1ccc(Br)cc1F)c1cc(F)c(O)c(F)c1 | 66 µM | 74.6% | 60.9 µM | 11.9 µM | 69.2% | 5.7 µM |  | 2.09 | 1 s⁻¹ | 0.3 |  |
| CCCC(CCC)C(=O)O [VALPROIC ACID] |  |  |  |  |  |  | 50.1 µM |  |  |  |  |

More lines, main results first:

| IC50 [2] | inhibition [5] | IC50 [6] | IC50 [7] | inhibition [8] | IC50 [10] | IC50 [11] | Structure (SMILES) | Ratio IC50 (Rattus norvegicus [1]) | Activity [3] | Ratio [4] | Selectivity ratio (Rattus norvegicus [9]) |
| --- | --- | --- | --- | --- | --- | --- | --- | --- | --- | --- | --- |
|  | 23.8% |  |  | 19.9% |  |  | O=S(=O)(NCc1nnn[nH]1)c1ccccc1 |  |  |  | 1.2 |
| 68.6 µM | 87.7% | 49.7 µM | 6.9 µM | 81.1% | 7.9 µM |  | O=C(Nc1ccc(S(=O)(=O)Nc2cc(F)c(O)c(F)c2)cc1)c1ccccc1 | 0.87 | 0.817 s⁻¹ | 0.25 |  |
|  | 48.9% |  |  | 2.67% | 71.2 µM |  | O=C1NOC[C@@H]1NS(=O)(=O)c1ccccc1 |  |  |  | 18.3 |
| 95.9 µM | 71.3% | 49 µM | 19.6 µM | 79.2% |  |  | O=S(=O)(Nc1cc(F)c(O)c(F)c1)c1ccccc1 | 0.6 | 0.498 s⁻¹ | 0.25 | 0.89 |
|  | 25.7% |  |  | 22.4% |  |  | O=C1NOC[C@H]1NS(=O)(=O)c1ccccc1 |  |  |  | 1.15 |
|  | 51.7% |  |  | 30.5% | 86.7 µM |  | O=C(O)CNS(=O)(=O)c1ccccc1 |  |  |  | 1.69 |
|  | 32.9% |  |  | 12.2% |  |  | CS(=O)(=O)NC(=O)CNS(=O)(=O)c1ccccc1 |  |  |  | 2.69 |
|  | 44.8% |  |  | 21.7% |  |  | O=S(=O)(Nc1nnn[nH]1)c1ccccc1 |  |  |  | 2.06 |
